# Test results published in ChEMBL document CHEMBL1177665, “Discovery of potent and orally active tricyclic-based FBPase inhibitors” (Bioorg Med Chem, 2010).
# Calls of active or inactive are those of the source. The calls are words filed in the database; no cut-off is given here.
# Assays:
# [1] = Antidiabetic activity in monkey hepatocytes assessed as inhibition of glucose production after 4 hrs; type: functional, cell-based; conditions: Macaca mulatta, Hepatocyte
# Procedure, shortened: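 Monkey hepatocytes in phosphate buffered saline with 25 mM sodium bicarbonate, 25 mM HEPES, 1% BSA; compound preincubation only 2 min, then washed out and cells incubated 4 h with 10 mM lactate plus 1 mM pyruvate. Medium glucose measured by Glucose CII-test; IC50 reported as mean SD (n = 7).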
# [2] = Inhibition of monkey FBase; design: species or system Macaca mulatta
# [3] = molecular target: T1, Fructose-1,6-bisphosphatase 1 (Homo sapiens, UniProt P09467); test: Inhibition of human FBase
# T1 sequence (P09467 whole entry): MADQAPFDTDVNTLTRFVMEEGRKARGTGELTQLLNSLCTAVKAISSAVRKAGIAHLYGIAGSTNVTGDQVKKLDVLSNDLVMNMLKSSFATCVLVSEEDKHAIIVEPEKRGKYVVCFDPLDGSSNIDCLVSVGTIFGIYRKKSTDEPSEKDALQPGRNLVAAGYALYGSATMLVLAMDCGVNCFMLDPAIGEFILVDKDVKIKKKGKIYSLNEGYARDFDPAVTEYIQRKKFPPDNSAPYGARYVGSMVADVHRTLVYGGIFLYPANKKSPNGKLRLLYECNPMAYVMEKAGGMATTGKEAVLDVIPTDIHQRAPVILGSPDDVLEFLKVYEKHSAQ
# Cynomolgus monkey = test: Antidiabetic activity in cynomolgus monkey assessed as decrease in blood glucose level at 20 mg/kg, po after 4 hrs; type: functional, organism-based; design: dose 20 mg/kg; conditions: Macaca fascicularis
# Procedure, shortened: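 Overnight-fasted cynomolgus monkeys (n = 7, 5–8 years old) dosed orally at 20 mg/kg in vehicle (50% PEG 400, 0.5% MC, 0.5% Tween 80) or vehicle alone; crossover in same animals with at least 2-week washout. Blood drawn predose and 1–12 h post-dose; plasma glucose read on i-STAT 300F analyser; mean S.E.M., paired t-test versus vehicle.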
smiles,measurement,setting,value
CCOC(=O)[C@H](C)NP(=O)(COc1ccc(C(N)=O)c2c1-c1ncsc1C2)N[C@@H](C)C(=O)OCC,IC50,[1],94 µM
same,IC50,[2],22 nM
same,IC50,[3],1 nM
CCOC(=O)[C@H](C)NP(=O)(COc1cc(C)c(C)c2c1-c1ncsc1C2)N[C@@H](C)C(=O)OCC,Activity,Cynomolgus monkey,Active
same,IC50,[1],6.8 µM
same,IC50,[2],34 nM
same,IC50,[3],10 nM
CCOC(=O)[C@H](C)NP(=O)(COc1ccc(CC)c2c1-c1ncsc1C2)N[C@@H](C)C(=O)OCC,IC50,[1],23 µM
same,IC50,[2],23 nM
same,IC50,[3],11 nM
Cc1cc(OCP(=O)(N[C@@H](C)C(=O)OC(C)C)N[C@@H](C)C(=O)OC(C)C)c2c(c1C)Cc1scnc1-2,IC50,[1],9 µM
same,IC50,[2],34 nM
same,IC50,[3],10 nM
CCOC(=O)[C@H](C)NP(=O)(COc1ccc(C(=O)NCC(C)(C)C)c2c1-c1ncsc1C2)N[C@@H](C)C(=O)OCC,IC50,[1],> 100 µM
same,IC50,[2],31 nM
same,IC50,[3],11 nM
CCOC(=O)CNP(=O)(COc1cc(C)c(C)c2c1-c1ncsc1C2)NCC(=O)OCC,IC50,[1],9.4 µM
same,IC50,[2],34 nM
same,IC50,[3],10 nM
CCOC(=O)[C@H](C)NP(=O)(COc1ccc(C)c2c1-c1ncsc1C2)N[C@@H](C)C(=O)OCC,IC50,[1],7.4 µM
same,IC50,[2],24 nM
same,IC50,[3],8 nM
CCOC(=O)[C@H](C)NP(=O)(COc1ccc(C(=O)NC)c2c1-c1ncsc1C2)N[C@@H](C)C(=O)OCC,IC50,[1],> 100 µM
same,IC50,[2],19 nM
same,IC50,[3],2 nM
CCOC(=O)[C@H](C)NP(=O)(N[C@@H](C)C(=O)OCC)c1ccc(-c2nc(N)sc2CC(C)C)o1,IC50,[1],10 µM
same,IC50,[2],30 nM
same,IC50,[3],10 nM
